From ChEMBL document CHEMBL2311519, “Identification and characterization of new DNA G-quadruplex binders selected by a combination of ligand and structure-based virtual screening approaches” (J Med Chem, 2013)
One block for each compound: values may come before it. The source made the active and inactive calls. The calls are words filed in the database; no cut-off is given here.

Experiments:
[1] = species on record: Homo sapiens; assay: Binding affinity to 18 bp double-stranded DNA (unknown origin) assessed as DNA stabilization by fluorescence melting assay
Outline: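 Fluorescence melting in a real-time PCR cycler (excitation 488 nm, emission 520 nm). The HTS target carried 5′-Dabcyl and 3′-fluorescein; the 18 bp duplex was also a target. Mixtures held 0.25 μM DNA plus ligand in 10 mM LiOH, 50 mM KCl, pH 7.4 (H3PO4). Samples were denatured at 95 °C for 5 min, cooled to 30 °C at 0.5 °C/min, then heated to 90 °C and recooled at 0.2 °C/min. Tm came from the first derivative, ≥3 repeats.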

[2] = species on record: Homo sapiens; assay: Binding affinity to human telomeric sequence 5'-AGGGTTAGGGTTAGGGTTAGGGT-3' assessed as change in melting temperature at 10 uM by fluorescence melting assay
[3] = species on record: Homo sapiens; assay: Binding affinity to G-quadruplex folded telomeric sequence Tel22 DNA (unknown origin) assessed as DNA stabilization at 8 uM by circular dichroism spectral analysis
[4] = tested on: DNA; assay: Binding affinity to calf thymus DNA assessed as DNA stabilization at 8 uM by circular dichroism spectral analysis; settings: Bos taurus
[5] = species on record: Homo sapiens; assay: Stabilization of single-stranded DNA 5'-GGATGTGAGTGTGAGTGTGAGG-3' (unknown origin) assessed as DNA modifications at 20 to 50 uM measured 20 mins post UV irradiation by PAGE analysis
Outline: (§1)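 Tel22 or single-stranded 22-mer 5′-32P end-labelled with T4 kinase; 1 μM DNA in 10 mM Tris, 50 mM KCl, pH 7.5 with increasing ligand, irradiated at 308 nm for variable time (or ligand pre-irradiated 30 min, or non-irradiated); products run on 20% polyacrylamide/7 M urea in 1× TBE, quantified by phosphorimaging.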

[6] = Stability of the compound assessed as retention time; format: physicochemical
Outline: (§2)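 30 μM ligand in 10 mM Tris-HCl, 50 mM KCl, pH 7.5 irradiated at 308 nm (0.022 J/min), 25 °C, for increasing times; analysed by LC on C18 (water/acetonitrile 4–80% gradient with 0.1% formic acid over 20 min, 0.02 mL/min) with positive-mode ESI-MS, m/z 100–2500.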

[7] = Stability of the compound assessed as retention time after 25 mins of UV irradiation; format: physicochemical; outline: as §2
[8] = Stability of the compound assessed as retention time after 100 mins of UV irradiation; format: physicochemical
Outline: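 Ligand (30 μM) in 10 mM Tris-HCl, 50 mM KCl, pH 7.5 was irradiated at 308 nm (0.022 J/min) at 25 °C for increasing times. Samples ran on C18 HPLC at 0.02 mL/min with a water/acetonitrile gradient (0.1% formic acid) of 4–80% over 20 min. Detection was positive-mode ESI-MS (4.5 kV, m/z 100–2500).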

[9] = Stability of the compound assessed as retention time after 3 mins of UV irradiation; format: physicochemical; settings: 0.05 h; outline: as §2
[10] = species on record: Homo sapiens; assay: Binding affinity to G-quadruplex folded telomeric sequence Tel22 DNA (unknown origin) assessed as DNA stabilization measured 25 mins post UV irradiation by circular dichroism spectral analysis
[11] = species on record: Homo sapiens; assay: Stabilization of G-quadruplex folded telomeric sequence Tel22 DNA (unknown origin) assessed as DNA modifications at 20 to 50 uM measured 20 mins post UV irradiation by PAGE analysis; outline: as §1
[12] = species on record: Homo sapiens; assay: Binding affinity to G-quadruplex folded telomeric sequence Tel22 DNA (unknown origin) assessed as DNA stabilization at 8 uM by circular dichroism spectral analysis relative to control
[13] = species on record: Homo sapiens; assay: Stabilization of double-stranded DNA (unknown origin) assessed as DNA modifications at 20 to 50 uM measured 20 mins post UV irradiation by PAGE analysis
[14] = species on record: Homo sapiens; assay: Binding affinity to human telomeric sequence 5'-AGGGTTAGGGTTAGGGTTAGGGT-3' assessed as thermal stability by fluorescence melting assay relative to control
Outline: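 Fluorescence melting on a LightCycler (ex 488, em 520 nm); 0.25 μM 5′-Dabcyl/3′-fluorescein HTS oligo in 10 mM LiOH, 50 mM KCl, pH 7.4 (H3PO4); ligand 0.5–10 μM; denatured 95 °C 5 min, cooled to 30 °C, melted 0.2 °C/min to 90 °C; Tm from first derivative; ≥3 repeats.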

Structure (SMILES): COc1ccc(-c2coc3cc4oc(=O)c(CC(=O)N5CCN(CCO)CC5)c(C)c4cc23)cc1
Activity [1]: inactive

Structure (SMILES): CN(C)c1ccc(Nc2c3ccc(NC(=O)CCN4CCCC4)cc3nc3cc(NC(=O)CCN4CCCC4)ccc23)cc1
deltaTm [2]: 32 °C

Structure (SMILES): Cc1c(CCC(=O)NCCCn2ccnc2)c(=O)oc2cc3occ(-c4ccc(F)cc4)c3cc12
Activity [1]: inactive

Structure (SMILES): Cc1cc2c3c([n+](C)c4ccc(F)cc4c3c1)-c1cc(F)ccc1N2C
deltaTm [2]: 30 °C

Structure (SMILES): Cc1c(CC(=O)N2CCN(C)CC2)c(=O)oc2cc3occ(-c4ccc(Cl)cc4)c3cc12
Activity [3]: inactive | Activity [1]: inactive | Activity [4]: inactive | Activity [5]: Active | Retention_time [6]: 17.2 min | Activity [14]: inactive | Retention_time [7]: 16.1 min | Retention_time [9]: 16.1 min | Activity [10]: inactive | Activity [11]: Active | Activity [12]: inactive | Activity [13]: Active

The remaining lines, values ahead:

Activity [1]: inactive
Structure (SMILES): Cc1c(CCC(=O)N2CCN(C)CC2)c(=O)oc2cc3occ(-c4ccccc4)c3cc12

Activity [3]: inactive | Activity [1]: inactive | Activity [4]: inactive | Activity [5]: Active | Retention_time [6]: 17 min | Retention_time [7]: 16.6 min | Retention_time [8]: 16.6 min | Retention_time [9]: 16.6 min | Activity [10]: inactive | Activity [11]: Active | Activity [12]: inactive | Activity [13]: Active
Structure (SMILES): Cc1c(CC(=O)N(C)C2CCN(C)CC2)c(=O)oc2c(C)c3occ(-c4ccccc4)c3cc12
